ASAP1 GAP inh: inhibitors of human ASAP1 ArfGAP activity; Q9ULH1; ASAP1-stimulated ARF1 GTP hydrolysis, GDP FP detection; inhibition, % at 16.5 µM; hit rate 0.19% among 360,000; AID 624377; in the data active = inhibition above about 25%;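 note: 0% = vehicle with enzyme and substrate and 100% = no enzyme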
Target sequence (Q9ULH1 325-724 limits assumed): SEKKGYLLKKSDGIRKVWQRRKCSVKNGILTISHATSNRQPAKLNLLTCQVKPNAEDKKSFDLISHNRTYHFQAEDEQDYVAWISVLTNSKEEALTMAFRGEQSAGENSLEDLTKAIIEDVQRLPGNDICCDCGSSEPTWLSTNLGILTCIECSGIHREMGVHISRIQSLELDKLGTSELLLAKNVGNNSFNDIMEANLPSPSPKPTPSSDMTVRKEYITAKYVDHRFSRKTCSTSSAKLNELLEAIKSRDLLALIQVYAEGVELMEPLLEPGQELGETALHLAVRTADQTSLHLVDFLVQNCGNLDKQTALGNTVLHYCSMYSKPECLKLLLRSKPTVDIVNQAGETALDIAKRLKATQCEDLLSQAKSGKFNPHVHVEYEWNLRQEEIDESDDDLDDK
rCAG binder: r(CAG) repeat RNA binding. TO-PRO-1 dye displacement fluorescence. inhibition, % at 3 µM. hit rate 1.3% among 370,000. AID 651821;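 active = inhibition above the plate cutoff, the mean of all test compounds on that plate plus 3 SD, cut at about 35% in these data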;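 note: 0% = DMSO alone and 100% = 100 µM mitoxantrone as full dye displacement; higher means more dye released from RNA so lower well fluorescence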
ARFGAP1 inh: inhibits rat ARF GTPase activating protein 1. hit rate 0.26% among 360,000. inhibition, % at 16.5 µM. Arfgap1-stimulated ARF1 GTP hydrolysis, GDP FP detection. AID 651572. Q62848;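 active = inhibition above a per-plate limit, mean inhibition of low control wells plus 3 SD, cut at about 25% in these data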;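 note: 0% = DMSO wells with enzyme and 100% = wells lacking Arfgap1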
Target sequence (Q62848 1-136 limits assumed): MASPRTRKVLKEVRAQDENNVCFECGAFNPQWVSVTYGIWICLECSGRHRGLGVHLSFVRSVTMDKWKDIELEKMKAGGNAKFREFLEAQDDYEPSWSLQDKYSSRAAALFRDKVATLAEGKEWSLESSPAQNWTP
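Replicates: Single well per compound | Assay system: Truncated rat Arfgap1 GAP domain | Control set: No-Arfgap1 wells (100%) versus DMSO full-reaction wells (0%) | Times: Enzyme reaction 120 min at 25 °C after 20 min preincubation | Reagent: Human ARF1(Δ1-17)-GTP substrate | Measured by: Tracer-displacement fluorescence polarization with EDTA stop, 620/688 nm | Measure: Percent inhibition of Arfgap1-stimulated GTP hydrolysis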
NadD inh: NadD (S. aureus) enzyme inhibition; purified NadD enzyme, colorimetric absorbance read-out; inhibition, % at 20 µM; hit rate 0.78% among 360,000; in the data active = inhibition above about 26%
rCAG binder conf: r(CAG) RNA repeat binding, confirmation; inhibition, % at 3 µM; shares compounds with rCAG binder; hit rate 70% among 4,300; TO-PRO-1 dye displacement fluorescence; AID 652065;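 active = inhibition above a per-plate cutoff, the mean inhibition of sample wells plus 3 SD, cut at about 35% in these data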;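 note: loss of TO-PRO-1 fluorescence as compound displaces dye from 1x1 AA loop RNA; 0% = DMSO only wells and 100% = 100 µM mitoxantrone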
DNA CAG counter: disrupts DNA CAG TO-PRO-1 complex, flagging rCAG hits; shares compounds with rCAG binder; d(CAG) DNA oligo TO-PRO-1 dye displacement, fluorescence; inhibition, % at 3 µM; hit rate 94% among 4,300; AID 652068;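 active = inhibition above its plate's cutoff, the mean test-well inhibition plus 3 SD, cut at about 4.8% in these data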;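 note: 0% = DNA dye mix with DMSO and 100% = 100 µM mitoxantrone; hits displace the dye from DNA and so lower well fluorescence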
DNA CAG DR: counter-screen for rCAG binders: inhibitors of DNA CAG TO-PRO-1 complex | shares compounds with rCAG binder | DNA CAG/GTC duplex TO-PRO-1 dye displacement fluorescence | IC50, µM | hit rate 20% among 250; in the data active = IC50 below about 10 µM
Numbers without * were called inactive; i = inactive; . = no result given. Compounds with a hit are over-represented: about 2.2% of the library has one in this group of screens.

SMILES | ASAP1 GAP inh | rCAG binder | ARFGAP1 inh | NadD inh | rCAG binder conf | DNA CAG counter | others
CS(=O)(=O)C1=NSC2=NC(=O)/C(=C\c3cccn3-c3ccccc3Cl)C(=N)N21 | 3.1 | 83.3* | -9.7 | 20.9 | 76.7* | 38.7*
COC(=O)N=Nc1c(O)[nH]c2ccc(Br)cc12 | 5.2 | 2.2 | 1.6 | -9.0 | . | .
C=CCN(CC#Cc1ccc(OC)cc1)CC=C | . | -3.1 | . | . | . | .
COc1ccccc1/C=C/C=N/Nc1cccc(C(=O)O)c1 | -6.0 | 36.0* | 8.4 | -6.1 | 36.9* | 9.3*
CCOc1ccc(NC(=O)Cn2cncc2-c2ccc([N+](=O)[O-])cc2)cc1 | 21.2 | 10.9 | 11.2 | -5.5 | . | .
CCN1C(=O)N(C(C)=O)[C@@H]2C[C@H](C(=O)N3CCCC3)[C@H](C)[C@H](c3ccccc3)C[C@@H]21 | -10.6 | 1.6 | 2.7 | . | . | .
COC(=O)C1=C(C)N(Cc2ccc(Br)cc2)C(=S)NC1c1ccc(OC)cc1 (stereo not drawn) | 5.1 | 3.7 | -6.1 | . | . | .
CCC(C)NC(=O)CSc1nc2c(sc(=S)n2-c2cc(Cl)ccc2OC)c(=O)[nH]1 (stereo not drawn) | 4.4 | 46.0* | 5.4 | -1.1 | 38.4* | 8.5*
O=c1[nH]c(/C=C/c2ccccc2Cl)c([N+](=O)[O-])c(=O)[nH]1 | -1.5 | 6.8 | 2.0 | 2.3 | . | .
Cc1ccc(-c2csc(NC(=O)c3cccc(C)c3)c2C(=O)O)cc1 | -7.5 | 76.7* | -3.3 | -1.8 | 58.5* | 20.9*
CCOc1ccccc1NC(=O)CSc1nc2nc(-c3cccs3)cc(C(F)(F)F)c2c(=O)[nH]1 | -1.1 | 69.7* | -3.3 | 13.1 | 79.0* | 48.5*
COc1ccc(N(Cc2cc(=O)[nH]c3ccccc23)C(=O)CCl)cc1 | -0.6 | 2.6 | -10.9 | -8.6 | . | .
Cc1ccc(NC(=O)CSc2sc3c(O)cc(=O)[nH]c3c2C#N)c(F)c1 | -13.9 | 45.5* | 0.8 | 1.6 | 26.4 | 11.2*
Cc1ccc(C)c(NC(=O)CN(C)C(=O)c2ccc(-c3cccc(C(F)(F)F)c3)o2)c1 | -0.2 | -0.1 | 3.9 | -6.6 | . | .
O=S(=O)(c1cccc2cccnc12)N1CCC(c2cn3ccccc3n2)CC1 | . | 5.2 | . | . | . | .
N#C/C(=C/c1cccc([N+](=O)[O-])c1)C(=O)Nc1ccccc1O | 7.3 | 7.4 | -0.9 | 17.0 | . | .
CCCOc1ccc(/C=C/c2[nH]c(=O)[nH]c(=O)c2[N+](=O)[O-])cc1OCC | 7.2 | -3.2 | -3.0 | -2.1 | . | .
O=[N+]([O-])c1ccccc1NC(=S)N/N=C/c1ccc(O)c(O)c1 | 10.9 | 36.7* | 5.1 | 4.3 | 43.3* | 22.7*
O=C(O)c1cc(NC(=S)NC(=O)C(c2ccccc2)c2ccccc2)ccc1Cl | -1.2 | 41.1* | -11.1 | 4.4 | 29.5 | 6.9*
Fc1ccccc1N1CCN(C(c2ccnc3ccccc23)c2nnnn2-c2ccc3c(c2)OCCO3)CC1 (stereo not drawn) | 13.9 | 5.5 | -5.8 | 1.9 | . | .
O=C(NNc1ccc(C(F)(F)F)cc1[N+](=O)[O-])c1ccc(NS(=O)(=O)c2ccc(F)cc2)cc1 | 8.4 | 71.0* | 11.2 | 0.7 | 60.9* | 22.1*
O=c1c2c(n3nnnc3n1Cc1ccc(Cl)cc1)-c1ccccc1CC21CCCC1 | . | 7.5 | . | . | . | .
Nc1[nH]n2c(=O)c3c(nc2c1N=Nc1ccccc1)CCCC3 | -10.9 | 34.6* | -0.8 | 15.5 | 8.4 | 3.4
Cc1ccccc1S(=O)(=O)N1[C@@H](c2ccc(F)cc2)C(C(=O)O)=CC[C@H]1c1ccc(Cl)cc1 | 7.2 | 57.8* | -17.4 | 5.4 | 72.2* | 32.8* | DNA CAG DR=i
Cc1ccc(N=Nc2c(C)[nH]n(C(N)=S)c2=O)cc1C | -9.5 | -0.3 | 2.1 | 2.3 | . | .
SMILES | ASAP1 GAP inh | rCAG binder | ARFGAP1 inh | NadD inh | rCAG binder conf | DNA CAG counter | others
CCCC(=O)OC12CCCN(C1)/C(=C/c1cccc(OC)c1)C2 (stereo not drawn) | . | -3.8 | . | . | . | .
CCOc1ccc([C@@H]2CC=C(C(=O)O)[C@H](c3ccc(F)cc3)N2S(=O)(=O)c2ccc(C)cc2)cc1 | 10.1 | 51.6* | 8.3 | 3.8 | 51.2* | 14.8*
Cc1oc(-c2ccccc2)cc1C(=O)Nc1cccc(/C=C\C(=O)O)c1 | -0.2 | 40.5* | 6.6 | 1.9 | 28.7 | 5.7*
CCNC(=O)N1CCN(c2ccc(N3CCN(C(=O)NCC)[C@@H](C)C3)c(C)c2)[C@@H](C)C1 | 11.2 | -0.5 | -8.1 | . | . | .
COc1ccc(CN(CCN2CCOCC2)C(=O)c2ccc(F)cc2F)cc1OC | . | 0.9 | . | . | . | .
O=C(O)c1cc(N/N=C/C(Cl)=C/c2ccccc2)ccc1Cl | -1.9 | 57.5* | -21.4 | -8.2 | 45.2* | 17.5*
O=C(O)c1cc(S(=O)(=O)N(Cc2ccccc2)c2ccc(Cl)cc2)ccc1Cl | -4.0 | 54.2* | 2.6 | -5.2 | 43.0* | 9.8*
O=C1[C@H]2C[C@@]3(n4ccc5ccccc54)c4ccccc4N(S(=O)(=O)c4ccccc4)[C@H]3N2C(=O)CN1Cc1ccccc1 | . | 9.8 | . | . | . | .
O=S1(=O)N[C@H](Cc2ccccc2)COc2cccc(N3CCCCC3)c21 | 2.3 | -0.6 | 8.2 | . | . | .
C[C@H](O)[C@@H]1CN2CCc3c([nH]c4c(-c5ccc6c(c5)OCO6)cccc34)[C@@H]2C[C@@H]1N(C)C(=S)NCCc1ccccc1 | . | 8.3 | . | . | . | .
c1ccc(C2=Nn3c(nnc3-c3cc(-c4ccccc4)n[nH]3)SC2)cc1 | -7.1 | 2.0 | 12.3 | 20.3 | . | .
C/C(=N\Nc1cccc(C(=O)O)c1)c1ccc(Cl)s1 | 6.9 | 41.7* | -4.1 | -1.8 | 21.1 | 3.5
O=S(=O)(Nc1ncccn1)c1ccc(NC(=S)NCCc2ccc(Cl)cc2)cc1 | -17.9 | 38.4* | -6.6 | -0.6 | 10.1 | 1.8
CC(=O)N1C[C@H]2CON(C)[C@H]2C[C@H]1c1ccccc1 | 10.8 | 1.2 | 9.6 | 0.2 | . | .
CCCCOc1ccc(Nc2cc(Cl)ccc2C(=O)O)cn1 | -8.0 | 70.4* | 1.1 | 1.8 | 63.7* | 15.9*
Cc1noc(NS(=O)(=O)c2ccc(NC(=O)C(C)(C)C)cc2)c1C | 12.1 | 2.4 | 1.9 | -6.6 | . | .
Cc1cnc(C(=O)OCC(=O)Nc2oc(-c3ccccc3)c(-c3ccccc3)c2C#N)cn1 | 0.4 | 46.1* | 0.1 | 26.1 | 51.3* | 14.1*
O=C(NNc1c(Cl)cc(Cl)cc1Cl)c1cccc([N+](=O)[O-])c1 | -13.4 | 37.4* | -3.3 | -8.3 | 5.8 | 2.9
CCCSc1nc(C)c(-c2csc(C(C#N)=C3CCCC3)n2)cc1C#N | -1.0 | 43.9* | 1.1 | 21.7 | 37.5* | 25.2*
CCc1ccccc1CC1CN(Cc2ccccc2)Cc2ccccc2N1c1ccc(OC)cc1 (stereo not drawn) | 9.8 | 3.8 | 7.5 | . | . | .

Screening data from PubChem.
